Laboratory results: ChEMBL document CHEMBL1124804, “Substituted vitamin K epoxide analogues. New competitive inhibitors and substrates of vitamin K1 epoxide reductase” (J Med Chem, 1990)

Experiments:
[1] = substrate: CC(C)CCCC(C)CCCC(C)CCCC(C)CC(O)C12OC1(C)C(=O)c1ccccc1C2=O; test: (§1) Vmax value at Vitamin K epoxide reductase
In short: (§2)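 Analogues served as alternative substrates in place of vitamin K1 epoxide for beef liver microsomal reductase (0.02% Emulgen 911, DTT), at 10–100 μM (12 levels). Km and Vmax came from rates of quinone product formation, not from substrate consumption. They were reported only where the quinone product was stable to DTT.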

[2] = substrate: C/C(=C\CC12OC1(C)C(=O)c1ccccc1C2=O)CCCC(C)CCCC(C)CCCC(C)C; test: as §1; in short: as §2
[3] = substrate: CC(C)CCCC(C)CCCC(C)CCCC(C)/C=C/C12OC1(C)C(=O)c1ccccc1C2=O; test: as §1; in short: as §2
[4] = substrate: C/C(=C\CC12OC1(CO)C(=O)c1ccccc1C2=O)CCCC(C)CCCC(C)CCCC(C)C; test: as §1; in short: as §2
[5] = substrate: CC(C)CCCC(C)CCCC(C)CCCC(C)CCC12OC1(C)C(=O)c1ccccc1C2=O; test: as §1; in short: as §2
[6] = substrate: C/C(=C\C(O)C12OC1(C)C(=O)c1ccccc1C2=O)CCCC(C)CCCC(C)CCCC(C)C; test: as §1; in short: as §2
[7] = substrate: C/C(=C\CC12OC1(CF)C(=O)c1ccccc1C2=O)CCCC(C)CCCC(C)CCCC(C)C; test: as §1; in short: as §2
[8] = substrate: CC(C)CCCC(C)CCCC(C)CCCC(C)CC(O)C12OC1(C)C(=O)c1ccccc1C2=O; test: (§3) Km value at Vitamin K epoxide reductase; in short: as §2
[9] = substrate: C/C(=C\CC12OC1(C)C(=O)c1ccccc1C2=O)CCCC(C)CCCC(C)CCCC(C)C; test: as §3; in short: as §2
[10] = substrate: CC(C)CCCC(C)CCCC(C)CCCC(C)/C=C/C12OC1(C)C(=O)c1ccccc1C2=O; test: as §3; in short: as §2
[11] = substrate: C/C(=C\CC12OC1(CO)C(=O)c1ccccc1C2=O)CCCC(C)CCCC(C)CCCC(C)C; test: as §3; in short: as §2
[12] = substrate: CC(C)CCCC(C)CCCC(C)CCCC(C)CCC12OC1(C)C(=O)c1ccccc1C2=O; test: as §3; in short: as §2
[13] = substrate: C/C(=C\C(O)C12OC1(C)C(=O)c1ccccc1C2=O)CCCC(C)CCCC(C)CCCC(C)C; test: as §3; in short: as §2
[14] = substrate: C/C(=C\CC12OC1(CF)C(=O)c1ccccc1C2=O)CCCC(C)CCCC(C)CCCC(C)C; test: as §3; in short: as §2

B1: Vitamin K epoxide reductase complex subunit 1 (Bos taurus), Q6B4J2 (protein)
chain: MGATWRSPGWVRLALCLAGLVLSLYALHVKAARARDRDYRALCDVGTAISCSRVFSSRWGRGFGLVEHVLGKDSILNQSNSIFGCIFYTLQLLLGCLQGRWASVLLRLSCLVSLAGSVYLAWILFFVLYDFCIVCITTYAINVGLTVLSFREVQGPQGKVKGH
- Vmax [1]: 1.6 pmol/s/mg
- Vmax [2]: 2.9 pmol/s/mg
- Vmax [3]: 2 pmol/s/mg
- Vmax [4]: 3.4 pmol/s/mg
- Vmax [5]: 2.1 pmol/s/mg
- Vmax [6]: 2.4 pmol/s/mg
- Vmax [7]: 4 pmol/s/mg
- Km [8]: 34 µM
- Km [9]: 18 µM
- Km [10]: 68 µM
- Km [11]: 10 µM
- Km [12]: 30 µM
- Km [13]: 25 µM
- Km [14]: 20 µM
